# Source: PubChem BioAssay
# This is a sample that favours compounds with a hit; in the whole collection about 4.5% have one here.
# RGS4 pot: RGS4 potentiators or activators, primary screen, cell-based, HEK293 M3R inducible RGS4, calcium flux; 310,000 compounds, 0.92% hits; AID 463111, 2010; B-score at 10 µM; carbachol calcium flux Fluo4; hits give low values;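 active means B-score of the integrated calcium signal more than 4 SD below the library mean, with starting fluorescence not abnormally high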;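 further: negative B-score means reduced calcium response which marks RGS4 activation or potentiation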
#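 Test system: HEK293 cells with stable M3R and inducible RGS4; also added: carbachol at ECmax as muscarinic agonist stimulus; schedule: dye loading 30 min 37 °C, buffer rest 30 min RT; technique: kinetic calcium fluorescence imaging with Fluo4-AM dye, 2 µM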
# MrgX1 agonist: agonists of human MrgX1 receptor, primary screen, HEK293 cells, Fluo-4 calcium flux; B-score at 10 µM; AID 588627, 2011; 310,000 compounds, 0.44% hits; Fluo-4 calcium fluorescence, agonist mode; hits give high values; Mas-related G-protein coupled receptor member X1 (Homo sapiens), Q96LB2;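 active means calcium response B-score plate-corrected fluorescence ratio at least 3 library SD, with starting fluorescence B-score inside 5 SD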
#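 Assay system: stable human MrgX1 HEK293 cell line. Quantity: 15,000 cells per well. Schedule: cells plated overnight, dye loaded 0.5 h 37 °C, 0.5 h room temperature. Detection: Fluo-4 NW calcium-flux fluorescence, kinetic read. Read-out basis: peak-minus-minimum fluorescence over baseline, converted to B scores. Control set: positive and negative control wells on each plate.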
# PHOSPHO1 inh: PubChem AID 1565; 290,000 compounds, 1.1% hits; inhibition, % at 13.3 µM; Phosphoethanolamine/phosphocholine phosphatase (Homo sapiens), Q8TCT1; recombinant PHOSPHO1, absorbance phosphatase assay; in the data active means inhibition above about 60%
# Target sequence (Q8TCT1 whole entry, looked up): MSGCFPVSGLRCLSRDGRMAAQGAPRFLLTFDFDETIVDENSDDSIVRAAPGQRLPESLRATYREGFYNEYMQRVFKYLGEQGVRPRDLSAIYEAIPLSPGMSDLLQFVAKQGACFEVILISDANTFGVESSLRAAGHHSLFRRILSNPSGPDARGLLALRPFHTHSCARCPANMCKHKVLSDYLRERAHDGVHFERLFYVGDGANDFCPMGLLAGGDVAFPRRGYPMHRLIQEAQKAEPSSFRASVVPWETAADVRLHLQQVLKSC
# RGS4 inh: RGS4 inhibitors, primary screen, cell-based, HEK293 M3R inducible RGS4, calcium flux; Regulator of G-protein signaling 4 (Homo sapiens), P49798; Fluo-4 calcium flux; hits give high values; triggered by carbachol at its EC20; B-score at 10 µM; 310,000 compounds, 0.45% hits; AID 463165, 2010;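 active means B-score, a plate-corrected calcium signal, over three deviations above library mean, with baseline fluorescence within five deviations of library mean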;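 further: RGS4 expression induced by doxycycline in cells with stable M3 receptor; B-score is computed from the integrated fluorescence ratio over baseline after carbachol; higher B-score means a larger calcium signal and so more RGS4 inhibition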
# Target sequence (P49798 whole entry, looked up): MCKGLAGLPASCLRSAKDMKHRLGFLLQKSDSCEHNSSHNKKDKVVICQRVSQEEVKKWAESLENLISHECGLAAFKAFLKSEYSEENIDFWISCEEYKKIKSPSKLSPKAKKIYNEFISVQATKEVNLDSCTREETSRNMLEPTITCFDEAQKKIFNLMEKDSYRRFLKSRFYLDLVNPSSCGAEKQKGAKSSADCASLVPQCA
# MrgX1 allo act: positive allosteric modulators of MrgX1, primary screen, HEK293 cells, Fluo-4 calcium flux; FDSS; hits give high values; B-score at 10 µM; 310,000 compounds, 0.63% hits; Mas-related G-protein coupled receptor member X1 (Homo sapiens), Q96LB2;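 active means plate-corrected calcium response at least 3 library SD above typical, normal starting fluorescence, not activating the receptor alone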;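 further: compound read alongside a low EC10 to EC30 dose of BAM8-22 agonist; peak minus trough fluorescence over baseline measured at the second addition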
# MrgX1 antag: antagonists of human MrgX1 receptor, primary screen, HEK293 cells, Fluo-4 calcium flux; Mas-related G-protein coupled receptor member X1 (Homo sapiens), Q96LB2; BAM8-22 antagonism; hits give low values; B-score at 10 µM; 310,000 compounds, 1.3% hits;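 active means calcium-response B-score plate-corrected more than 3 library SD below zero, starting fluorescence within 5 deviations, no agonist response on first addition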;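 further: peak minus trough fluorescence over baseline after final BAM8-22 challenge near maximal dose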
# MrgX1 PAM conf: MrgX1 positive allosteric modulators, duplicate retest, confirmation, HEK293 cells, Fluo-4 calcium flux | AID 602413, 2012 | shares compounds with MrgX1 allo act | activation (ratio percentage), % at 10 µM | Fluo-4 calcium fluorescence, FDSS | 1,200 compounds, 13% hits;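 active means ratio at least 3 SD above the weak peptide control, stable starting fluorescence, no direct agonism earlier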;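 further: compound followed by low BAM8-22 agonist challenge near EC20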
# HEK293 Ca flux: nonspecific calcium signal in parental HEK293, confirmation, counter-screen for MrgX1 antagonist project, parental HEK293 cells, Fluo-4 calcium flux | fluorescence ratio F(max-min)/F0 at 10 µM | Fluo-4 calcium fluorescence, FDSS | shares compounds with MrgX1 antag | 4,000 compounds, 2% hits;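 active means duplicate-averaged calcium fluorescence ratio at least three times the standard deviation of buffer wells, a nonspecific response in parental cells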
# HEK293 Ca counter: calcium response in parental HEK293 cells, primary screen, counter-screen for MrgX1 allosteric activator project, cell-based, Fluo-4 calcium flux, duplicate; shares compounds with MrgX1 antag; Fluo-4 fluorescence ratio; hits give high values; fluorescence ratio F(max-min)/F0 at 10 µM; 4,000 compounds, 0.4% hits; AID 624114, 2012;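 active means calcium fluorescence ratio, averaged over duplicates, at least 3 SD of the buffer-well ratio, meaning a nonspecific response in receptor-free cells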;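 further: untransfected parental HEK293 lacking MrgX1 used as counterscreen for MrgX1 allosteric activators; fluorescence change taken during the second addition on a kinetic imager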
# HEK293 Ca cntr2: calcium response in parental HEK293 cells, primary screen, counter-screen for MrgX1 agonist project, cell-based, Fluo-4 calcium flux, duplicate, agonist mode | shares compounds with MrgX1 antag | Fluo-4 calcium fluorescence (FDSS); hits give high values | fluorescence ratio F(max-min)/F0 at 10 µM | 4,000 compounds, 8.7% hits | AID 624115, 2012;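 active means calcium fluorescence ratio at least three times the spread of buffer wells, meaning a non-specific response in parental cells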
# The depositor's hits bear a star; i = inactive; · = not tested or not shown.
SMILES,RGS4 pot,MrgX1 agonist,PHOSPHO1 inh,RGS4 inh,MrgX1 allo act,MrgX1 antag,MrgX1 PAM conf,HEK293 Ca flux,HEK293 Ca counter,HEK293 Ca cntr2
O=C(CN(CC1CCCO1)C(=O)CNS(=O)(=O)c1ccc(Cl)cc1)NCc1ccc(F)cc1 (stereo not drawn),i,i,24,i,i,i,·,·,·,·
CC1=C(C(=O)Nc2ccc(CC(=O)NCc3ccccc3C)cc2)SCCO1,i,i,32,i,i,i,·,·,·,·
Cc1ccc(CN2CCN(C3CCOCC3)CC2CCO)cc1 (stereo not drawn),i,i,40,i,8.9*,i,i,i,i,i
Cc1noc(NS(=O)(=O)c2ccc(NC(=O)c3nn(-c4ccc(F)cc4)ccc3=O)cc2)c1C,i,i,54,i,i,i,·,·,·,·
COc1ccc(S(=O)(=O)n2nc(OC(=O)c3ccccc3Br)cc2N)cc1,i,i,9,i,10*,i,32%*,i,i,i
Cc1sc2ncn(CCn3cnc4sc(C)c(C)c4c3=O)c(=O)c2c1C,i,i,25,i,13*,i,i,i,i,i
Cc1ccc(Cn2ccnc2C(=O)Nc2ccccc2)cc1,i,i,28,i,9.7*,i,i,i,i,i
O=C(Cn1cc2c(n1)CCCCC2)Nc1ccccc1Br,i,i,56,i,9.3*,i,23%*,i,i,i
Cc1c(OC(C)C(=O)NCCCN2CCOCC2)ccc2c3c(c(=O)oc12)CCCC3 (stereo not drawn),i,i,7,i,6.9*,i,i,i,i,i
Cc1c(CC(=O)N2CCC(C(=O)O)CC2)c(=O)oc2cc3c(cc12)CCC1(CCCCC1)O3,i,i,29,i,i,i,·,·,·,·
Clc1cccc(-c2nn3c(Cn4cnc5ccccc54)nnc3s2)c1,i,i,52,i,i,i,·,·,·,·
CCCCOc1ccc(C(=O)CCN2CCCCC2)cc1,i,i,4,i,7.1*,i,i,i,i,i
CCC(C(=O)OCCOCCN(CC)CC)c1ccccc1 (stereo not drawn),i,i,28,i,i,i,·,·,·,·
CN(CCc1ccccn1)C1CCCN(S(=O)(=O)c2ccc(F)c(Cl)c2)C1 (stereo not drawn),i,i,47,i,i,i,·,·,·,·
COc1ccc(-c2csc(NC(=O)CS(=O)(=O)c3ccccc3)n2)cc1,i,i,·,i,12*,i,6.8%*,i,i,i
COc1ccccc1NC(=O)c1ccccc1NS(=O)(=O)c1cccs1,i,i,32,i,54*,i,29%*,i,i,i
CN1CCN(C(=O)C23CC4CC(C2)CC(c2ccccc2)(C4)C3)CC1,i,i,37,i,i,i,·,·,·,·
O=c1[nH]nc(Cc2ccc3ccccc3n2)c2ccccc12,i,i,21,i,i,i,·,·,·,·
C=CCNc1cnn(-c2ccc(C)cc2)c(=O)c1Sc1ccc(C)cc1,i,i,51,i,i,i,·,·,·,·
O=C(OCC(=O)N1CCCC1)c1ccc(S(=O)(=O)Nc2ccccc2)cc1,i,i,1,i,12*,i,i,i,i,i
O=C(Nc1ccc(F)cc1F)c1ccco1,i,i,12,i,7.6*,i,i,i,i,i
CS(=O)(=O)n1nc(OC(=O)c2cccc3ccccc23)cc1N,i,i,11,i,6.5*,i,14%*,i,i,i
COc1ccc(-c2[nH]ncc2/C=N/NC(=O)c2ccncc2)c(OC)c1,i,i,43,i,i,i,·,·,·,·
COC(=O)Cc1[nH]n(-c2nc3ccccc3s2)c(=O)c1C(C)=Nc1ccc(Cl)cc1,i,i,32,i,12*,i,i,i,i,i
Cc1sc2ncnc(N3CCC(C)CC3)c2c1C,i,i,3,i,18*,i,4.3%*,i,i,i
SMILES,RGS4 pot,MrgX1 agonist,PHOSPHO1 inh,RGS4 inh,MrgX1 allo act,MrgX1 antag,MrgX1 PAM conf,HEK293 Ca flux,HEK293 Ca counter,HEK293 Ca cntr2
CN(C)c1ccc(/C=C/C(=O)c2ccccc2O)cc1,i,i,-24,i,i,i,·,·,·,·
Cc1cc(Cl)ccc1OCC(=O)N1C(C)CCCC1C (stereo not drawn),i,i,7,i,12*,i,i,i,i,i
CCOC(=O)C1=C(C)NC(=O)CC1c1cc(OC)c(OC)cc1Br (stereo not drawn),i,i,19,i,15*,i,i,i,i,i
CCN(CC)C(=O)C1CC(=O)OC12CCCCC2 (stereo not drawn),i,i,0,i,i,i,·,·,·,·
CCCCCCn1nc(C(=O)Nc2nc3c(s2)CCCC3)c2ccccc2c1=O,i,i,4,i,i,i,·,·,·,·
CCc1nnc(NC(=O)c2cccnc2SC)s1,i,i,2,i,i,i,·,·,·,·
Cc1ccc(NC(=O)COc2ncnc3cc([N+](=O)[O-])ccc23)cc1S(=O)(=O)N1CCOCC1,i,i,20,i,i,i,·,·,·,·
